The source of these data is publication PMC3715850 (Nature Communications, 2013).

Where two headings read alike, the source gives them in different places.

Common to all, as to format: binding
For one assay, the target named is E710A (Escherichia coli, UniProt P00582, C907S/D424A/E710A/K550C/L744C). The conditions noted are these: for occupancy of the closed conformation: 1 mM dNTP. In short, it runs like this: (§1)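 Doubly labelled Klenow fragment (<100 pM) with DNA, titrated with nucleotide in 40 mM HEPES-NaOH pH 7.3, 10 mM MgCl2, 1 mM DTT, 100 μg ml−1 BSA, 5% glycerol, 1 mM mercaptoethylamine. Read by confocal alternating-laser excitation (532/638 nm) at ~22 °C. Stoichiometry-filtered E* histograms fitted as double Gaussians (σ≤0.07). Low-FRET peak shift and high-FRET fraction globally fitted for K0, K1, K2; Kd1=1/K1, Kd2=1/(K1K2).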

Another assay addresses Y766A (Escherichia coli, UniProt P00582, C907S/D424A/K550C/L744C/Y766A). The conditions noted are these: template G (DNA2); listed as G-dCTP. The gist of the method:
as §1

Assay [1] has as its target T1, wt KF (Escherichia coli, UniProt P00582, C907S/D424A/K550C/L744C). The conditions noted are these: for free energy of closed complex relative to partially closed state, ΔrG(IN/CN) / free energy of partially closed state relative to open binary complex, ΔrG(O/IN): template A; for free energy of partially closed state relative to open binary complex, ΔrG(O/IN): nucleotide concentrations in E. coli (dTTP 120 μM, dGTP 60 μM). In short, it runs like this:
as §1

For assay [2], the target named is T1, wt KF. Description: Single-molecule FRET nucleotide titration in the absence of DNA. The conditions noted are these: no DNA. The gist of the method:
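Polymerase without DNA: doubly labelled protein (<100 pM) titrated with nucleotide in HEPES-NaOH pH 7.3 buffer with 10 mM MgCl2, at ~22 °C by confocal alternating-laser excitation smFRET. O and C denote unliganded-protein states. Double-Gaussian fits of stoichiometry-filtered E* histograms; low-FRET peak shift and high-FRET fraction fitted globally for K0, K1, K2, with Kd1=1/K1.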

Assay [3] deals with T1, wt KF. Description: Interconversion rates of ternary complexes by PDA and FRET-width analysis. The conditions noted are these: template A, listed as A-dGTP.
The target in the next assay is Y766F (Escherichia coli, UniProt P00582, C907S/D424A/K550C/L744C/Y766F). The conditions noted are these: template A (DNA1); listed as A-dTTP. The gist of the method:
as §1

Where [4] appears, read: ternary complex, saturating nucleotide, PDA.

Regarding `Nc1ncnc2c1ncn2[C@H]1C[C@H](O)[C@@H](COP(=O)(O)OP(=O)(O)OP(=O)(O)O)O1` [dATP], the “occupancy of the closed conformation” value at E710A (template T (DNA3)) is listed as 58%. Moreover, at E710A (template T (DNA3), listed as T-dATP), the “K2 (equilibrium IN to closed CN)” value is ~ 2.

As to `Nc1ccn([C@H]2C[C@H](O)[C@@H](COP(=O)(O)OP(=O)(O)OP(=O)(O)O)O2)c(=O)n1` [dCTP], the “occupancy of the closed conformation” value on E710A (template G (DNA2)) is 61%. Also, the “K2 (equilibrium IN to closed CN)” value was ~ 2 at E710A (template G (DNA2), listed as G-dCTP) and 8.9 on Y766A.

As for `Nc1nc2c(ncn2[C@H]2C[C@H](O)[C@@H](COP(=O)(O)OP(=O)(O)OP(=O)(O)O)O2)c(=O)[nH]1` [dGTP], on wt KF [1], the “free energy of closed complex relative to partially closed state, ΔrG(IN/CN)” value is listed as “+6 kJ mol^−1” and the “free energy of partially closed state relative to open binary complex, ΔrG(O/IN)” value is -0.17 kcal/mol. For the same molecule, the “K2 (equilibrium IN to closed CN)” value on wt KF [2] is reported as under 0.2. For the same molecule, the “rate of the O-to-IN transition” value on wt KF [3] (at 60 μM dGTP (E. coli concentration), K1·kIN→O·[N]) stood at 390 s⁻¹. Also, at wt KF [3] (setting [4]), the “kCN→IN (closed to partially closed)” value was 45 s⁻¹ and the “kIN→CN (partially closed to closed)” value was found to be 3 s⁻¹.

`Cc1cn([C@H]2C[C@H](O)[C@@H](COP(=O)(O)OP(=O)(O)OP(=O)(O)O)O2)c(=O)[nH]c1=O` [dTTP]: at wt KF [1], the “free energy of closed complex relative to partially closed state, ΔrG(IN/CN)” value is -0.96 kcal/mol and the “free energy of partially closed state relative to open binary complex, ΔrG(O/IN)” value was -1.9 kcal/mol. Further, the “molecules in closed conformation (occupancy)” value at wt KF [1] (template A (DNA1), 1 mM nucleotide) is ~ 85%. For the same molecule, the “K2 (equilibrium IN to closed CN)” value on wt KF [1] (template A (DNA1), listed as A-dTTP) is given as 6.1. Moreover, on Y766F, the “K2 (equilibrium IN to closed CN)” value stood at 9.6.

As for `Nc1nc2c(ncn2[C@@H]2O[C@H](COP(=O)(O)OP(=O)(O)OP(=O)(O)O)[C@@H](O)[C@H]2O)c(=O)[nH]1` [rGTP], the “K2 (equilibrium IN to closed CN)” value at wt KF [1] (template A (DNA1), listed as A-rGTP) was under 0.2.
